Data set [1] concerns Canis familiaris. The data set can be described thus: Toxicity in Beagle dog assessed as methemoglobin level at 5.3 mg/kg/day, po after 2 weeks. Type of data set: organism-based, Canis lupus familiaris. The arrangement: route oral. The settings on record: in vivo, 336 h. An outline of the steps:
(§1)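 Male beagles aged 8–9 months (n = 2) received oral primaquine diphosphate as bulk drug in gelatin capsules on days 1–4 (0.0116 mmol/kg/day as base), dosed by day-1 body weight. Jugular or cephalic blood was drawn before dosing on days 1, 2 and 4, then on days 5, 7, 9, 11, 15, 18, 21, 25 and 29. Methemoglobin was measured by co-oximeter absorbance at four wavelengths.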

Data set [2] deals with Pneumocystis carinii. In words: Antimicrobial activity against Pneumocystis carinii infected BALB/c mouse at 2 mg/kg/day, po after 21 days administered 4 weeks postinfection by methenamine silver nitrate staining method. Type of data set: functional, organism-based.
Data set [3] has as its system Pneumocystis carinii. The data set can be described thus: Antimicrobial activity against Pneumocystis carinii infected BALB/c mouse at 2 mg/kg/day, po after 21 days administered 4 weeks postinfection by Giemsa staining method. Type of data set: functional, organism-based.
Data set [4] deals with Canis familiaris. In words: Toxicity in Beagle dog assessed as increase in methemoglobin level at 5.3 mg/kg/day, po measured on day 5. Type of data set: organism-based, Canis lupus familiaris. Details: route oral. The settings on record: in vivo. An outline of the steps:
as §1

Data set [5] relates to Leishmania donovani. The data set can be described thus: Antileishmanial activity against Leishmania donovani HU3 infected in mouse. Type of data set: functional. An outline of the steps: (§2)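 L. donovani HU3 amastigotes, 1 × 10^7 given IV to mice. From day 7 post-infection, dosed orally once daily for 5 days in 0.25% methylcellulose-10% ethanol; reference stibogluconate given SC. Mice killed at day 14 post-infection. Parasite burden counted on liver impression smears against untreated controls. ED50 from linear regression, with 95% confidence limits.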

Data set [6] has as its system Pneumocystis carinii. The data set can be described thus: Antimicrobial activity against Pneumocystis carinii infected BALB/c mouse at 1.3 mg/kg/day, po after 21 days administered 4 weeks postinfection by Giemsa staining method. Format: functional, organism-based. An outline of the steps:
(§3)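 Female BALB/c mice, 6-8 weeks, immunosuppressed with dexamethasone […] in drinking water, then inoculated transtracheally with 10^6 P. carinii. From 4 weeks post-inoculation, drug given in drinking water for 3 weeks, 10 mice/group, intake monitored. Lung impression smears stained with Giemsa or methenamine silver, read blinded. Graded 0-5 on a log scale; group mean ± SE.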

For data set [7], the system named is Plasmodium berghei. In words: Antimalarial activity against Plasmodium berghei KBG-173 infected in Swiss(CD-1) mouse assessed as parasitemia at 1 mg/kg/day, po treated for 3 days measured on day 6.
The subject of data set [8] is Pneumocystis carinii. In words: Antimicrobial activity against Pneumocystis carinii infected BALB/c mouse at 1.3 mg/kg/day, po after 21 days administered 4 weeks postinfection by Giemsa staining. Format: functional, organism-based. An outline of the steps: as §3
The subject of data set [9] is Canis familiaris. The data set can be described thus: Toxicity in Beagle dog assessed as survival at 5.3 mg/kg/day, po after 4 days. Type of data set: organism-based, Canis lupus familiaris. The arrangement: route oral. The settings on record: in vivo, 96 h. An outline of the steps:
(§4)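 Beagle dogs, 8-9 months old, given drug as bulk powder in gelatin capsules orally on days 1-4, at 0.0116 mmol/kg/day as base. Daily clinical observation. Methemoglobin measured by co-oximetry from jugular or cephalic blood, predose on days 1, 2 and 4, then through day 29.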

Data set [10] has as its system Plasmodium berghei. In words: Antimalarial activity against Plasmodium berghei KBG-173 infected in Swiss(CD-1) mouse assessed as parasitemia at 0.25 mg/kg/day, po treated for 3 days measured on day 6.
For data set [11], the system named is Canis familiaris. The data set can be described thus: Toxicity in Beagle dog assessed as survival at 6.7 mg/kg/day, po after 4 days. The note with it: in vivo, 96 h. Type of data set: organism-based, Canis lupus familiaris. Details: route oral. An outline of the steps:
as §4

Data set [12] deals with Pneumocystis carinii. In words: Antimicrobial activity against Pneumocystis carinii infected BALB/c mouse at 0.1 mg/kg/day, po after 21 days administered 4 weeks postinfection by methenamine silver nitrate staining method. Type of data set: functional, organism-based.
A further data set concerns Mus musculus. The data set can be described thus: Toxicity in Plasmodium berghei KBG-173 infected Swiss(CD-1) mouse at 64 mg/kg/day, po treated for 3 days. Details: route oral. Type of data set: organism-based. The note with it: in vivo, 72 h. A digest of the protocol:
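CD-1 mice infected with 5 × 10^4 P. berghei KBG-173 parasitized erythrocytes. Drug in 0.5% hydroxyethylcellulose/0.1% Tween 80, given orally on days 3-5 post-infection, 7 mice per dose. Blood films on day +6 and weekly to day +60. Mortality tabulated for 60 days; blood-film-negative survivors counted as cured.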

In data set [13] the test system is Canis familiaris. In words: Toxicity in Beagle dog assessed as increase in methemoglobin level at 6.4 mg/kg/day, po between 7 to 11 days. Details: route oral. Type of data set: organism-based, Canis lupus familiaris. The note with it: in vivo. A digest of the protocol:
as §4

For data set [14], the system named is Plasmodium berghei. In words: Antimalarial activity against Plasmodium berghei KBG-173 infected in Swiss(CD-1) mouse assessed as survival at 0.25 mg/kg/day, po treated for 3 days measured on day 34. Type of data set: functional, organism-based. An outline of the steps: (§5)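 CD-1 mice, 5 weeks old, male or female, groups of five, infected with 5 × 10^4 P. berghei KBG-173 parasitized erythrocytes. Drug in 0.5% hydroxyethylcellulose/0.1% Tween 80, given orally once daily on days 3, 4 and 5 post-infection. Parasitemia from blood films on day +6. Read-out also includes increase in mean survival time over controls and survivors at day +34.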

The subject of data set [15] is Leishmania donovani. In words: Antileishmanial activity against Leishmania donovani HU3 infected in mouse assessed as inhibition of parasites in liver at 5 mg/kg/day, po treated for 5 days administered 7 days postinfection measured after 14 days post-infection. Type of data set: functional. A digest of the protocol:
as §2

The test system of data set [16] is Pneumocystis carinii. The data set can be described thus: Antimicrobial activity against Pneumocystis carinii infected BALB/c mouse at 0.25 mg/kg/day, po after 21 days administered 4 weeks postinfection by Giemsa staining method. Format: functional, organism-based. A digest of the protocol: as §3
The test system of data set [17] is Leishmania donovani. In words: Antileishmanial activity against Leishmania donovani HU3 infected in mouse assessed as inhibition of parasites in liver at 100 mg/kg/day, po treated for 5 days administered 7 days postinfection measured after 14 days. Type of data set: functional. A digest of the protocol:
as §2

In data set [18] the test system is Leishmania donovani. In words: Antileishmanial activity against Leishmania donovani HU3 infected in mouse assessed as inhibition of parasites in liver at 10 mg/kg/day, po treated for 5 days administered 7 days postinfection measured after 14 days post-infection. Type of data set: functional. An outline of the steps:
as §2

Data set [19] deals with Plasmodium berghei. In words: Antimalarial activity against Plasmodium berghei KBG-173 infected in Swiss(CD-1) mouse assessed as survival at 1 mg/kg/day, po treated for 3 days measured on day 34. Format: functional, organism-based. A digest of the protocol:
as §5

The subject of data set [20] is Canis familiaris. In words: Toxicity in Beagle dog assessed as survival at 6.4 mg/kg/day, po after 4 days. The settings on record: in vivo, 96 h. Format: organism-based, Canis lupus familiaris. The arrangement: route oral. An outline of the steps:
as §4

Data set [21] deals with Leishmania donovani. In words: Antileishmanial activity against Leishmania donovani HU3 infected in mouse assessed as inhibition of parasites in liver at 0.4 mg/kg/day, po treated for 5 days administered 7 days postinfection measured after 14 days post-infection. Type of data set: functional. A digest of the protocol:
as §2

Data set [22] has as its system Plasmodium berghei. In words: Antimalarial activity against Plasmodium berghei KBG-173 infected in Swiss(CD-1) mouse assessed as mean survival time at 0.25 mg/kg/day, po treated for 3 days. Format: functional. A digest of the protocol: as §5
Data set [23] concerns Plasmodium berghei. The data set can be described thus: Antimalarial activity against Plasmodium berghei KBG-173 infected in Swiss(CD-1) mouse assessed as mean survival time at 1 mg/kg/day, po treated for 3 days. Type of data set: functional. A digest of the protocol:
as §5

The subject of data set [24] is Pneumocystis carinii. The data set can be described thus: Antimicrobial activity against Pneumocystis carinii infected BALB/c mouse at 0.25 mg/kg/day, po after 21 days administered 4 weeks postinfection by methenamine silver nitrate staining method. Type of data set: functional, organism-based. An outline of the steps:
as §3

Active and inactive are the calls of the source. No cut-off for these calls is given here.

Regarding `COc1cc(NC(C)CCCN)c2ncccc2c1` (stereo unspecified) [PRIMAQUINE], the Activity entry is “Non-toxic” with Canis familiaris [1] and “Toxic” in the data set on Canis familiaris [4]. The outcome in the data set on Pneumocystis carinii [2] and in the data set with Pneumocystis carinii [3] was inactive.
By ED50 is commonly meant the dose at which the effect has come halfway, by size or by number of responders. Read a high ED50 as weaker potency. In the case of `CCN(CC)CCCCCCNc1cc(OC)cc2c(C)ccnc12` [SITAMAQUINE], in the data set on Leishmania donovani [5], the ED90 was 4.14 mg/kg. The ED50 with Leishmania donovani [5] (Leishmania donovani, HU3) was 1.55 mg/kg.
Broadly, the inhibition in vivo is the share of the control response that was lost under treatment. For `COc1cc(NC(C)CCCN)c2nccc(C)c2c1Oc1ccc(Cl)c(Cl)c1.O=C(O)CCC(=O)O` (racemic), the result in the data set with Pneumocystis carinii [6], with Pneumocystis carinii [8], with Pneumocystis carinii [12], in the data set with Plasmodium berghei [14], with Pneumocystis carinii [16] and in the data set with Plasmodium berghei [19] was Active. In addition, the outcome in the data set with Pneumocystis carinii [24] was Active. Besides, the Activity in the data set with Plasmodium berghei [7] is listed as 0.1%; with Canis familiaris [9], “Non-toxic”; in the data set on Plasmodium berghei [10], 4.8%; in the data set on Canis familiaris [11], “Non-toxic”; with Mus musculus, “Toxic”; in the data set on Canis familiaris [13], “Toxic”. Besides, in the data set with Canis familiaris [20], the Activity result is “Non-toxic”. Further, the inhibition in vivo at 5 mg/kg/day in the data set on Leishmania donovani [15] was found to be 99.2%. Besides, the inhibition in vivo at 100 mg/kg/day in the data set on Leishmania donovani [17] is 99%. Moreover, the inhibition in vivo at 10 mg/kg/day in the data set with Leishmania donovani [18] stood at 99.8%. The inhibition in vivo at 0.4 mg/kg/day in the data set with Leishmania donovani [21] was 34.1%. The MST in the data set on Plasmodium berghei [22] turned out to be 11.6 days; in the data set with Plasmodium berghei [23], 10.2 days.

Source of the values: ChEMBL document CHEMBL1649109, “Antiparasitic activities and toxicities of individual enantiomers of the 8-aminoquinoline 8-[(4-amino-1-methylbutyl)amino]-6-methoxy-4-methyl-5-[3,4-dichlorophenoxy]quinoline succinate” (Antimicrob Agents Chemother, 2008).
